# Measured values published in ChEMBL document CHEMBL1268917, “Synthesis and biological evaluation of radio-iodinated benzimidazoles as SPECT imaging agents for NR2B subtype of NMDA receptor” (Bioorg Med Chem, 2010).
# Legend:
# Intestine [1] = assay: Biodistribution in ddY mouse intestine assessed per gram of tissue at 14.8 kBq, iv after 0.5 mins; type: ADME, organism-based; conditions: in vivo
# Outline: (§1)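 Killed at set times after injection; organs and blood removed, weighed, gamma counted. Data as % injected dose per gram tissue, mean SD, n = 5–6.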
# Blood [2] = assay: Biodistribution in ddY mouse blood assessed per gram of tissue at 14.8 kBq, iv after 0.5 mins; type: ADME, organism-based; conditions: in vivo; outline: as §1
# Kidney [3] = assay: Biodistribution in ddY mouse kidney assessed per gram of tissue at 14.8 kBq, iv after 360 mins; type: ADME, organism-based; conditions: in vivo, 6 h; outline: as §1
# Pancreas = assay: Biodistribution in ddY mouse pancreas assessed per gram of tissue at 14.8 kBq, iv after 180 mins; type: ADME, organism-based; conditions: in vivo, 3 h
# Outline: (§2)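 Radioiodinated tracer (14.8 kBq) injected via tail vein into male ddY mice (6 weeks, 30–35 g). Organs removed at set times after injection, weighed and gamma-counted; uptake expressed as % injected dose per gram tissue, mean ± SD, n = 5–6.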
# Spleen = assay: Biodistribution in ddY mouse spleen assessed per gram of tissue at 14.8 kBq, iv after 5 mins; type: ADME, organism-based; conditions: in vivo; outline: as §2
# Liver [4] = assay: Biodistribution in ddY mouse liver assessed per gram of tissue at 14.8 kBq, iv after 60 mins; type: ADME, organism-based; conditions: in vivo, 1 h; outline: as §2
# Heart [5] = assay: Biodistribution in ddY mouse heart assessed per gram of tissue at 14.8 kBq, iv after 0.5 mins; type: ADME, organism-based; conditions: in vivo; outline: as §1
# Lung [6] = assay: Biodistribution in ddY mouse lung assessed per gram of tissue at 14.8 kBq, iv after 360 mins; type: ADME, organism-based; conditions: in vivo, 6 h; outline: as §2
# Intestine [7] = assay: Biodistribution in ddY mouse intestine assessed per gram of tissue at 14.8 kBq, iv after 60 mins; type: ADME, organism-based; conditions: in vivo, 1 h; outline: as §1
# Brain [8] = assay: Biodistribution in ddY mouse brain assessed per gram of tissue at 148 kBq, iv after 180 mins in presence of 50 mg/kg, iv of cyclosporin A administered 30 mins before compound challenge (reference value: 0.50 +/- 0.04 %); type: ADME, organism-based; parameters: dose 50 mg/kg, route intravenous; conditions: in vivo, 3 h
# Brain [9] = assay: Biodistribution in ddY mouse brain assessed per gram of tissue at 14.8 kBq, iv after 360 mins; type: ADME, organism-based; conditions: in vivo, 6 h; outline: as §1
# Liver [10] = assay: Biodistribution in ddY mouse liver assessed per gram of tissue at 14.8 kBq, iv after 30 mins; type: ADME, organism-based; conditions: in vivo, 0.5 h; outline: as §1
# Heart [11] = assay: Biodistribution in ddY mouse heart assessed per gram of tissue at 14.8 kBq, iv after 360 mins; type: ADME, organism-based; conditions: in vivo, 6 h; outline: as §1
# Stomach [12] = assay: Biodistribution in ddY mouse stomach assessed per gram of tissue at 14.8 kBq, iv after 180 mins; type: ADME, organism-based; conditions: in vivo, 3 h; outline: as §2
# Intestine [13] = assay: Biodistribution in ddY mouse intestine assessed per gram of tissue at 14.8 kBq, iv after 360 mins; type: ADME, organism-based; conditions: in vivo, 6 h; outline: as §1
# Brain [14] = assay: Biodistribution in ddY mouse brain assessed per gram of tissue at 148 kBq, iv after 180 mins in presence of 200 mg/kg, iv of probenecid administered 30 mins before compound challenge (reference value: 0.44 +/- 0.06 %); conditions: in vivo, 3 h
# Kidney [15] = assay: Biodistribution in ddY mouse kidney assessed per gram of tissue at 14.8 kBq, iv after 60 mins; type: ADME, organism-based; conditions: in vivo, 1 h; outline: as §1
# Blood [16] = assay: Biodistribution in ddY mouse blood assessed per gram of tissue at 148 kBq, iv after 180 mins in presence of 50 mg/kg, iv of cyclosporin A administered 30 mins before compound challenge (reference value: 0.78 +/- 0.27 %); type: ADME, organism-based; parameters: dose 50 mg/kg, route intravenous; conditions: in vivo, 3 h
# Brain [17] = assay: Biodistribution in ddY mouse brain assessed per gram of tissue at 14.8 kBq, iv after 0.5 mins; type: ADME, organism-based; conditions: in vivo; outline: as §1
# Heart [18] = assay: Biodistribution in ddY mouse heart assessed per gram of tissue at 14.8 kBq, iv after 180 mins; type: ADME, organism-based; conditions: in vivo, 3 h; outline: as §1
# Brain [19] = assay: Biodistribution in ddY mouse brain assessed per gram of tissue at 14.8 kBq, iv after 5 mins; type: ADME, organism-based; conditions: in vivo; outline: as §1
# Stomach [20] = assay: Biodistribution in ddY mouse stomach assessed per gram of tissue at 14.8 kBq, iv after 30 mins; type: ADME, organism-based; conditions: in vivo, 0.5 h; outline: as §2
# Intestine [21] = assay: Biodistribution in ddY mouse intestine assessed per gram of tissue at 14.8 kBq, iv after 5 mins; type: ADME, organism-based; conditions: in vivo; outline: as §1
# Lung [22] = assay: Biodistribution in ddY mouse lung assessed per gram of tissue at 14.8 kBq, iv after 0.5 mins; type: ADME, organism-based; conditions: in vivo; outline: as §2
smiles,measurement,setting,value
Oc1ccc2nc(CN3CCC(Cc4ccc([125I])cc4)CC3)[nH]c2c1,Drug uptake,Intestine [1],4.02 % ID/g
same,Drug uptake,Blood [2],3.22 % ID/g
same,Drug uptake,Kidney [3],5.46 % ID/g
same,Drug uptake,Pancreas,6.53 % ID/g
same,Drug uptake,Spleen,5.66 % ID/g
same,Drug uptake,Liver [4],30.5 % ID/g
same,Drug uptake,Heart [5],1.47 % ID/g
same,Drug uptake,Lung [6],3.44 % ID/g
same,Drug uptake,Intestine [7],2.35 % ID/g
same,Drug uptake,Brain [8],0.66 % ID/g
same,Drug uptake,Brain [9],0.55 % ID/g
same,Drug uptake,Liver [10],28.99 % ID/g
same,Drug uptake,Heart [11],1.58 % ID/g
same,Drug uptake,Stomach [12],2.51 % ID/g
same,Drug uptake,Intestine [13],5.89 % ID/g
same,Drug uptake,Brain [14],0.57 % ID/g
same,Drug uptake,Kidney [15],10.34 % ID/g
same,Drug uptake,Blood [16],0.52 % ID/g
same,Drug uptake,Brain [17],0.21 % ID/g
same,Drug uptake,Heart [18],1.58 % ID/g
same,Drug uptake,Brain [19],0.42 % ID/g
same,Drug uptake,Stomach [20],2.54 % ID/g
same,Drug uptake,Intestine [21],1.83 % ID/g
same,Drug uptake,Lung [22],6.6 % ID/g
